We go through 11 compounds from ChEMBL document CHEMBL3797098, “An in Vitro and in Vivo Investigation of Bivalent Ligands That Display Preferential Binding and Functional Activity for Different Melanocortin Receptor Homodimers” (J Med Chem, 2016).

Data set [1] deals with Melanocortin receptor 5 (Mus musculus) (UniProt P41149). As to the kind of experiment: Agonist activity at mouse MC5R expressed in HEK293 cells assessed as cAMP accumulation incubated for 2 hrs by alphascreen assay relative to Ac-His-DPhe-Arg-Trp-NH2. It is filed as functional, cell-based. The method, boiled down: (§1)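 HEK293 cells stably expressing mouse MC1R, MC3R (Flag-tagged), MC4R or MC5R, 10,000 cells/well, stimulated with ligand at 10^-13 to 10^-4 M for 2 h at room temperature in HBSS stimulation buffer with 0.5 mM IBMX, 0.1% BSA, pH 7.4. cAMP read by AlphaScreen competition after a further 2 h with donor beads.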
Melanocortin receptor 5 (Mus musculus), sequence (P41149 whole entry): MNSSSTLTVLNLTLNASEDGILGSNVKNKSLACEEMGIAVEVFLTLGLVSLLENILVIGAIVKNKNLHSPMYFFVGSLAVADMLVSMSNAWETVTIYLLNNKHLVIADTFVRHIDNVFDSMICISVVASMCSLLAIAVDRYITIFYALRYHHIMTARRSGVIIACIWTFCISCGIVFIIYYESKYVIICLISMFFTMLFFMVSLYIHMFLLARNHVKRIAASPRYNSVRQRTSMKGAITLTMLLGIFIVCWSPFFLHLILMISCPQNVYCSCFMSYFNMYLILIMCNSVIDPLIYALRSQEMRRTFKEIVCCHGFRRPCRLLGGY

For data set [2], the target named is Melanocyte-stimulating hormone receptor (Mus musculus) (UniProt Q01727). As to the kind of experiment: Agonist activity at mouse MC1R expressed in HEK293 cells assessed as cAMP accumulation incubated for 2 hrs by alphascreen assay relative to Ac-His-DPhe-Arg-Trp-NH2. It is filed as functional, cell-based. A digest of the protocol:
as §1

The target of data set [3] is Melanocortin receptor 4 (Mus musculus) (UniProt P56450). As to the kind of experiment: Agonist activity at mouse MC4R expressed in HEK293 cells assessed as cAMP accumulation incubated for 2 hrs by alphascreen assay relative to Ac-His-DPhe-Arg-Trp-NH2. It is filed as functional, cell-based. The method, boiled down: as §1
Melanocortin receptor 4 (Mus musculus), sequence (P56450 whole entry): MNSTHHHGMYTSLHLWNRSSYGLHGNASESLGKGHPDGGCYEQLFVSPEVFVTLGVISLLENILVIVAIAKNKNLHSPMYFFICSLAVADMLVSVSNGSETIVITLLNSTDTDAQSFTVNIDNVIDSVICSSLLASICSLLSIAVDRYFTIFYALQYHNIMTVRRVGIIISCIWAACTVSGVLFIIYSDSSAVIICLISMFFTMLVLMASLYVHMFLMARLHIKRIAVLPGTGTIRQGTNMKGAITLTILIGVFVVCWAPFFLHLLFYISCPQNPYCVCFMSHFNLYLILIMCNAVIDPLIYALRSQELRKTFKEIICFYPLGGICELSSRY
For data set [4], the target named is Melanocortin receptor 3 (Mus musculus) (UniProt P33033). The data set is described as follows: Displacement of 125I-NDP-MSH from mouse MC3R expressed in HEK293 cells at 100 uM incubated for 1 hr by gamma counting analysis. It is filed as cell-based. A digest of the protocol:
(§2)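 Mouse MC3R-Flag transiently transfected into HEK293 cells using FuGene6 two days before assay. Cells exposed 1 h at 37°C to 125I-NDP-MSH (100,000 cpm/well) plus competitor at 10^-12 to 10^-4 M in DMEM/0.1% BSA, then washed, lysed and gamma counted. Nonspecific binding defined with 10^-6 M NDP-MSH. Duplicates, ≥2 independent experiments.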

The target is the same in data set [5]. The data set is described as follows: Displacement of 125I-NDP-MSH from mouse MC3R expressed in HEK293 cells incubated for 1 hr by gamma counting analysis relative to Ac-His-DPhe-Arg-Trp-NH2. It is filed as cell-based. The method, boiled down: as §2
In data set [6] the target is Melanocyte-stimulating hormone receptor (Mus musculus) (UniProt Q01727). As to the kind of experiment: Displacement of 125I-NDP-MSH from mouse MC1R expressed in HEK293 cells incubated for 1 hr by gamma counting analysis relative to Ac-His-DPhe-Arg-Trp-NH2. It is filed as cell-based. The method, boiled down: (§3)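 Whole HEK293 cells stably expressing mouse MC1R or MC4R, grown to 90-100% confluency, incubated 1 h at 37°C in DMEM/0.1% BSA with 125I-NDP-MSH (100,000 cpm/well) and unlabeled ligand at 10^-12 to 10^-4 M. After one wash, cells lysed with NaOH/Triton X-100 and gamma counted. Nonspecific binding defined with 10^-6 M NDP-MSH.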
Melanocyte-stimulating hormone receptor (Mus musculus), sequence (Q01727 whole entry, looked up): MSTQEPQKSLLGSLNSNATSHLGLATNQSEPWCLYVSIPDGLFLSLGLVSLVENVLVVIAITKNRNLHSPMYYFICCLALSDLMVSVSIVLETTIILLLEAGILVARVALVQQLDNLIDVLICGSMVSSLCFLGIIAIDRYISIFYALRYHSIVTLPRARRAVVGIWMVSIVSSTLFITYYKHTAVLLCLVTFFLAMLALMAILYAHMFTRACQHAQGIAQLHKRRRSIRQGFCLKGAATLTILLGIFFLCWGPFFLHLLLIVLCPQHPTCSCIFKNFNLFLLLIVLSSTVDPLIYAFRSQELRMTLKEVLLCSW

Data set [7] has as its target Melanocortin receptor 3 (Mus musculus) (UniProt P33033). The data set is described as follows: Agonist activity at mouse MC3R expressed in HEK293 cells assessed as cAMP accumulation at 100 uM incubated for 2 hrs by alphascreen assay. It is filed as functional, cell-based. The method, boiled down: (§4)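 cAMP response at 100 μM in stably transfected HEK293 cells (mouse MC3R-Flag, MC4R or MC5R), expressed as % of maximal NDP-MSH signal. AlphaScreen readout after 2 h room-temperature stimulation in IBMX-containing HBSS buffer, pH 7.4. Duplicate points, at least three independent experiments.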

Data set [8] has as its target Melanocortin receptor 4 (Mus musculus) (UniProt P56450). The data set is described as follows: Agonist activity at mouse MC4R expressed in HEK293 cells assessed as cAMP accumulation at 100 uM incubated for 2 hrs by alphascreen assay. It is filed as functional, cell-based. The method, boiled down: as §4
Data set [9] has as its system Mus musculus. As to the kind of experiment: Effect on body weight in male 129/Sv x C57BL/6J mouse at 2.5 to 5 nmol, icv measured at 2 to 72 hrs post dose. It is filed as ADME, organism-based. The following applies: in vivo, icv_or_intrathecal. The method, boiled down: (§5)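 Crossover design in mice aged 8 weeks with lateral-ventricle cannulas (placement validated by PYY3-36), chow ad libitum, 12-h light/dark. Single ICV injection of 1.0, 2.5 or 5.0 nmol in 3 µL saline, or saline alone, 2 h before lights out. Food intake and body weight weighed at 0, 2, 4, 6, 8, 24, 48, 72 h. One-way ANOVA with Bonferroni test versus saline.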

Data set [10] deals with Mus musculus. As to the kind of experiment: Reduction in food intake in female 129/Sv x C57BL/6J mouse at 2.5 to 5 nmol, icv measured at 2 to 8 hrs post dose. It is filed as functional, organism-based. The method, boiled down:
as §5

For data set [11], the system named is Mus musculus. As to the kind of experiment: Reduction in food intake in male 129/Sv x C57BL/6J mouse at 2.5 to 5 nmol, icv measured at 2 to 5 hrs post dose. It is filed as functional, organism-based.
For data set [12], the system named is Mus musculus. The data set is described as follows: Reduction in food intake in female 129/Sv x C57BL/6J mouse at 2.5 to 5 nmol, icv measured at 48 to 72 hrs post dose. It is filed as functional, organism-based. The method, boiled down: as §5
The subject of data set [13] is Mus musculus. The data set is described as follows: Effect on body weight in female 129/Sv x C57BL/6J mouse at 2.5 to 5 nmol, icv measured at 2 to 72 hrs post dose. The settings on record: in vivo, icv_or_intrathecal. It is filed as ADME, organism-based. A digest of the protocol:
as §5

Data set [14] deals with Mus musculus. As to the kind of experiment: Reduction in food intake in male 129/Sv x C57BL/6J mouse at 2.5 to 5 nmol, icv measured at 24 to 72 hrs post dose. It is filed as functional, organism-based. The method, boiled down: as §5
In data set [15] the test system is Mus musculus. As to the kind of experiment: Reduction in food intake in icv dosed male 129/Sv x C57BL/6J mouse measured at 2 to 72 hrs post dose. It is filed as functional, organism-based. A digest of the protocol:
as §5

In data set [16] the test system is Mus musculus. As to the kind of experiment: Toxicity in male 129/Sv x C57BL/6J mouse assessed as drug tolerability at 2.5 and 5 nmol, icv measured at 2 to 72 hrs post dose. The following applies: in vivo. It is filed as organism-based.
The subject of data set [17] is Mus musculus. The data set is described as follows: Reduction in food intake in female 129/Sv x C57BL/6J mouse at 2.5 to 5 nmol, icv measured at 24 hrs post dose. It is filed as functional, organism-based. A digest of the protocol:
as §5

The target in data set [18] is Melanocortin receptor 5 (Mus musculus) (UniProt P41149). As to the kind of experiment: Agonist activity at mouse MC5R expressed in HEK293 cells assessed as cAMP accumulation at 100 uM incubated for 2 hrs by alphascreen assay. It is filed as functional, cell-based. The method, boiled down:
as §4

Data set [19] addresses Melanocortin receptor 4 (Mus musculus) (UniProt P56450). As to the kind of experiment: Displacement of 125I-NDP-MSH from mouse MC4R expressed in HEK293 cells incubated for 1 hr by gamma counting analysis relative to Ac-His-DPhe-Arg-Trp-NH2. It is filed as cell-based. A digest of the protocol:
as §3

Structures are written as SMILES. Calls of active or inactive are those of the source. No cut-off for these calls is given here. Square brackets hold non-standard residues; d marks the D form. Peptide text beside a SMILES is read from it.

Melanocortin receptor 3 (Mus musculus), sequence (P33033 whole entry): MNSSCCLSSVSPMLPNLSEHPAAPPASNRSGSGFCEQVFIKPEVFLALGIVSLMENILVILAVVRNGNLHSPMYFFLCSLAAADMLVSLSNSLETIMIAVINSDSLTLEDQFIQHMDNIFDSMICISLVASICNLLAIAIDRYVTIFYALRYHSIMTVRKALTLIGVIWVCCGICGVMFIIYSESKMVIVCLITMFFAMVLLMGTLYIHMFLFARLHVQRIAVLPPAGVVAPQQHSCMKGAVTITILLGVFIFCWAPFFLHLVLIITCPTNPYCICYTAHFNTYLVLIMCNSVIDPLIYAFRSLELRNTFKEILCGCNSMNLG

In the case of `N=C(N)NCCC[C@H](NC(=O)[C@@H](Cc1ccccc1)NC(=O)[C@H](Cc1cnc[nH]1)NC(=O)COCC(=O)NCCCOCCOCCOCCCN)C(=O)N[C@@H](Cc1c[nH]c2ccccc12)C(N)=O`, the Ratio EC50 stood at 2 in data set [1], 0.6 in data set [2] and 0.7 in data set [3]. In addition, the inhibition in data set [4] was 78%.
For `CC(=O)N[C@@H](Cc1cnc[nH]1)C(=O)N[C@H](Cc1ccccc1)C(=O)N[C@@H](CCCNC(=N)N)C(=O)N[C@@H](Cc1c[nH]c2ccccc12)C(N)=O`, the inhibition in data set [4] was found to be 60%.
Take `CC(=O)N[C@@H](Cc1cnc[nH]1)C(=O)N[C@H](Cc1ccccc1)C(=O)N[C@@H](CCCNC(=N)N)C(=O)N[C@@H](Cc1c[nH]c2ccccc12)C(=O)NCCCOCCOCCOCCCNC(=O)COCC(N)=O`: the figures for the Ratio IC50 in data set [5] and in data set [6] were 6 and 2, respectively.
Regarding `CC(=O)N[C@H](Cc1cnc[nH]1)C(=O)N[C@H](Cc1ccccc1)C(=O)N[C@@H](CCCNC(=N)N)C(=O)N[C@H](Cc1c[nH]c2ccccc12)C(=O)N1CCC[C@@H]1C(=O)NCC(=O)N1CCC[C@@H]1C(=O)NCC(=O)N1CCC[C@@H]1C(=O)NCC(=O)N1CCC[C@@H]1C(=O)NCC(=O)N1CCC[C@@H]1C(=O)NCC(=O)N1CCC[C@H]1C(=O)NCC(=O)N[C@@H](Cc1cnc[nH]1)C(=O)N[C@H](Cc1ccccc1)C(=O)N[C@@H](CCCNC(=N)N)C(=O)N[C@@H](Cc1c[nH]c2ccccc12)C(N)=O`, the Ratio EC50 in [2] is 3.
As for `CC(=O)N[C@@H](Cc1cnc[nH]1)C(=O)N[C@H](Cc1ccc2ccccc2c1)C(=O)N[C@@H](CCCNC(=N)N)C(=O)N[C@@H](Cc1c[nH]c2ccccc12)C(=O)NCCCOCCOCCOCCCNC(=O)COCC(N)=O`, the figures for the Activity in data set [7] and in data set [8] were 40% and 20%, respectively. For the same compound, the Ratio IC50 in data set [6] stood at 2.
Take `N=C(N)NCCC[C@H](NC(=O)[C@@H](Cc1ccccc1)NC(=O)[C@H](Cc1cnc[nH]1)NC(=O)CNC(=O)[C@@H]1CCCN1C(=O)CNC(=O)[C@@H]1CCCN1C(=O)CNC(=O)[C@@H]1CCCN1C(=O)CNC(=O)[C@@H]1CCCN1C(=O)CNC(=O)[C@@H]1CCCN1C(=O)CNC(=O)[C@@H]1CCCN1)C(=O)N[C@@H](Cc1c[nH]c2ccccc12)C(N)=O` (H-PGPGPGPGPGPGH[dF]RW-NH2): the Ratio EC50 was 2 in data set [1] and 0.9 in data set [2].
Regarding `CC(=O)N[C@@H](Cc1cnc[nH]1)C(=O)N[C@H](Cc1ccccc1)C(=O)N[C@@H](CCCNC(=N)N)C(=O)N[C@@H](Cc1c[nH]c2ccccc12)C(=O)NCCCOCCOCCOCCCNC(=O)COCC(=O)N[C@@H](Cc1cnc[nH]1)C(=O)N[C@H](Cc1ccccc1)C(=O)N[C@@H](CCCNC(=N)N)C(=O)N[C@@H](Cc1c[nH]c2ccccc12)C(N)=O`, the Activity result in the data set with Mus musculus [9] is “Non-toxic”; in the data set on Mus musculus [13], “Non-toxic”; in the data set with Mus musculus [15], “Dose-dependent effect”; with Mus musculus [16], “Non-toxic”. Besides, the result with Mus musculus [10], with Mus musculus [12] and in the data set on Mus musculus [14] was inactive. The outcome with Mus musculus [11] and in the data set on Mus musculus [17] was Active.
For `N=C(N)NCCC[C@H](NC(=O)[C@@H](Cc1ccc2ccccc2c1)NC(=O)[C@H](Cc1cnc[nH]1)NC(=O)COCC(=O)NCCCOCCOCCOCCCN)C(=O)N[C@@H](Cc1c[nH]c2ccccc12)C(N)=O`, the Ratio IC50 in data set [5] and in [6] was 1 in each case. For the same compound, in data set [8], the Activity was 40%.
On to `CC(=O)N[C@@H](Cc1c[nH]cn1)C(=O)N[C@H](Cc1ccc2ccccc2c1)C(=O)N[C@@H](CCCN=C(N)N)C(=O)N[C@@H](Cc1c[nH]c2ccccc12)C(N)=O`, for which the figures for the Activity in data set [18] and in data set [7] were 75% and 45%, respectively.
With `CC(=O)N[C@H](Cc1cnc[nH]1)C(=O)N[C@H](Cc1ccccc1)C(=O)N[C@@H](CCCNC(=N)N)C(=O)N[C@H](Cc1c[nH]c2ccccc12)C(=O)N1CCC[C@@H]1C(=O)NCC(=O)N1CCC[C@@H]1C(=O)NCC(=O)N1CCC[C@@H]1C(=O)NCC(=O)N1CCC[C@@H]1C(=O)NCC(=O)N1CCC[C@@H]1C(=O)NCC(=O)N1CCC[C@H]1C(=O)NCC(N)=O`, the Ratio EC50 in [2] is 2; in [3], 0.2. Moreover, the inhibition in data set [4] was 85%.
Turning to `CC(=O)N[C@@H](Cc1cnc[nH]1)C(=O)N[C@H](Cc1ccc2ccccc2c1)C(=O)N[C@@H](CCCNC(=N)N)C(=O)N[C@@H](Cc1c[nH]c2ccccc12)C(=O)NCCCOCCOCCOCCCNC(=O)COCC(=O)N[C@@H](Cc1cnc[nH]1)C(=O)N[C@H](Cc1ccc2ccccc2c1)C(=O)N[C@@H](CCCNC(=N)N)C(=O)N[C@@H](Cc1c[nH]c2ccccc12)C(N)=O`, the figures for the Ratio IC50 in [19] and in [5] were 2 and 4, respectively. The Activity worked out at 80% in data set [7] and 85% in data set [8].
